Assay results: ChEMBL document CHEMBL3112454, “Discovery and SAR study of hydroxyacetophenone derivatives as potent, non-steroidal farnesoid X receptor (FXR) antagonists” (Bioorg Med Chem, 2014)
pIC50: −log10 of the molar value.

Each molecule was assayed against T1, Bile acid receptor (Homo sapiens, UniProt Q96RI1) (assay: Antagonist activity at GST-tagged FXRalpha LBD (unknown origin) assessed as inhibition of CDCA-induced bio-SRC-1 recruitment after 30 mins by fluorescence based HTRF assay).
T1 sequence (Q96RI1 whole entry): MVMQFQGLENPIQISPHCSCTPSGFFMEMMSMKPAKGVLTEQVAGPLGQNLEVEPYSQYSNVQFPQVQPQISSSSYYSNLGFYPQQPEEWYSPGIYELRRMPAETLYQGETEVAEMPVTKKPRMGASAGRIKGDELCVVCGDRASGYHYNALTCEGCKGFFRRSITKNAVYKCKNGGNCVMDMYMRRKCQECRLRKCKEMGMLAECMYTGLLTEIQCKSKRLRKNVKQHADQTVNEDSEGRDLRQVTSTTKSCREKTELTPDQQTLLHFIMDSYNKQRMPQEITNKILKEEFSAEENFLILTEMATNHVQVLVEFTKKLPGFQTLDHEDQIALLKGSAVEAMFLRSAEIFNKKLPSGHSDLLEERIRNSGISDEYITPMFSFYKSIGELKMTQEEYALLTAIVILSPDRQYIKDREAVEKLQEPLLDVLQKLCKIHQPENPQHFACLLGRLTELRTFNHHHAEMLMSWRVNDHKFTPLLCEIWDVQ
How it was run: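 HTRF coactivator-recruitment assay: 10 nM GST-FXRα LBD with 100 nM biotinylated SRC-1 peptide, with CDCA as agonist present. Compounds were tested at a single concentration or a concentration series, incubated 30 min at room temperature, then fluorescence read. Values are mean SD of triplicate measurements.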

Compound | pIC50
CCc1cc(C(C)=O)c(O)cc1OCCCCCC(C)(C)c1nn[nH]n1 [LY-255283] | 4.45
CCc1cc(C(C)=O)c(OC2CCCC2)cc1OCCCCCC(C)(C)c1nnn[nH]1 | 5.48
CCc1cc(C(C)=O)c(OC(C)c2ccccc2)cc1OCCCCCC(C)(C)c1nnn[nH]1 (configuration not stated) | 5.77
CCc1cc(C(C)=O)c(OCC2CCCCC2)cc1OCCCCCC(C)(C)c1nnn[nH]1 | 5.54
CCc1cc(CC)c(OCCCCCC(C)(C)c2nn[nH]n2)cc1O | 5.51
CCc1cc(C(C)=O)c(OCc2cccc(C)c2)cc1OCCCCCC(C)(C)c1nnn[nH]1 | 5.92
CCCCc1cc(C(C)=O)c(OCc2ccccc2)cc1OCCCCCC(C)(C)c1nnn[nH]1 | 5.11
CCc1cc(C(C)=O)c(O)cc1OCCCCCC(C)(C)C(=O)O | < 4.00
CCCCc1cc(CC)c(O)cc1OCCCCCC(C)(C)c1nnn[nH]1 | 5.06
CCc1cc(C(=O)c2ccccc2)c(O)cc1OCCCCCC(C)(C)c1nnn[nH]1 | 5.51
CCc1cc(C(C)=O)c(OCc2ccccc2)cc1OCCCCCC(C)(C)c1nnn[nH]1 | 5.96
CCCCCCc1cc(C(C)=O)c(O)cc1OCCCCCC(C)(C)c1nnn[nH]1 | 5.49
CCc1cc(C(C)=O)c(OC)cc1OCCCCCC(C)(C)c1nnn[nH]1 | 5.26
CCc1cc(CC)c(OCc2ccccc2)cc1OCCCCCC(C)(C)c1nnn[nH]1 | 5.46

More lines, now with the values ahead:

pIC50 | Compound
4.60 | CCCc1cc(C(C)=O)c(O)cc1OCCCCCC(C)(C)c1nnn[nH]1
5.08 | CCCCCCC(=O)c1cc(CC)c(OCCCCCC(C)(C)c2nnn[nH]2)cc1O
5.27 | CCCCC(=O)c1cc(CC)c(OCCCCCC(C)(C)c2nnn[nH]2)cc1O
5.07 | CCc1cc(C(=O)C(C)C)c(O)cc1OCCCCCC(C)(C)c1nnn[nH]1
5.82 | CCCCc1cc(C(C)=O)c(O)cc1OCCCCCC(C)(C)c1nnn[nH]1
5.24 | CC(=O)c1cc(CC(C)C)c(OCCCCCC(C)(C)c2nnn[nH]2)cc1O
5.07 | CCC(=O)c1cc(CC)c(OCCCCCC(C)(C)c2nnn[nH]2)cc1O

Each molecule was assayed against T2, Bile acid receptor (Homo sapiens) (UniProt Q96RI1) (assay: Ratio of guggulsterone IC50 to compound IC50 for GST-tagged FXRalpha LBD (unknown origin) assessed as inhibition of CDCA-induced bio-SRC-1 recruitment after 30 mins by fluorescence based HTRF assay).
T2 sequence (whole entry): T1 sequence (Q96RI1 whole entry)

Compound | Ratio IC50
CCc1cc(C(C)=O)c(OCc2ccccc2)cc1OCCCCCC(C)(C)c1nnn[nH]1 | 100
